Experimental data taken from ChEMBL document CHEMBL5724801, “EUbOPEN Chemogenomics Library - Multiplex” (2024).
Values joined by “and” are separate entries in the source; they are usually repeats but may differ in a detail not shown here. Identical values can stand only once.

Test system: U2OS
Assay: Multiplex assay against U2OS
Format: toxicity, cell-based
Conditions: human
Method in brief: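 Cells were classed with CellPathfinder machine-learning gating, first as Hoechst high-intensity objects or normal cells, then (normal cells) as healthy, pyknosed or fragmented nuclei, and finally (pyknosed cells) as mitotic or apoptotic. Staining of live cells at seeding used Hoechst33342, BioTracker Green Microtubule Cytoskeleton Dye, MitoTracker Red and Annexin V Alexa Fluor 680, with imaging on a CQ1 microscope at 37°C and 5% CO2 after compound addition. Tubulin, mitochondrial-mass and membrane-permeability phenotypes are per cents of healthy-nucleus cells.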

[1] = 12 h, 1 µM, compound concentration 1 uM
[2] = 12 h, 10 µM, compound concentration 10 uM
[3] = 24 h, 1 µM, compound concentration 1 uM
[4] = 24 h, 10 µM, compound concentration 10 uM
[5] = 48 h, 1 µM, compound concentration 1 uM
[6] = 48 h, 10 µM, compound concentration 10 uM

CN1C[C@H](C(=O)N[C@]2(C)O[C@@]3(O)[C@@H]4CCCN4C(=O)[C@H](Cc4ccccc4)N3C2=O)C[C@@H]2c3cccc4[nH]cc(c34)C[C@H]21.CS(=O)(=O)O [DIHYDROERGOTAMINE MESYLATE]
Population Apoptotic (%) [1]: 82% and 84% | Population Fragmented Nuclei (%) [1]: 24% and 23% | Population Healthy Nuclei (%) [1]: 65% and 63% | Population Hoechst High Intensity Objects (%) [1]: 1% | Population Membrane Permeable-Phenotype (%) [1]: 6% and 14% | Population Mitochondria Different-Phenotype (%) [1]: 2% and 1% | Population Mitotic Cells (%) [1]: 17% and 15% | Population Normal (%) [1]: 98% | Population Pyknosed Nuclei (%) [1]: 10% and 13% | Population Tubulin-Different-Phenotype (%) [1]: 2% and 7% | Total Cell Count [1]: 233 and 101 | Population Apoptotic (%) [2]: 71% and 100% | Population Fragmented Nuclei (%) [2]: 19% | Population Healthy Nuclei (%) [2]: 73% and 77% | Population Hoechst High Intensity Objects (%) [2]: 2% and 1% | Population Membrane Permeable-Phenotype (%) [2]: 5% | Population Mitochondria Different-Phenotype (%) [2]: 1% and 0% | Population Normal (%) [2]: 97% and 98% | Population Pyknosed Nuclei (%) [2]: 7% and 2% | Population Tubulin-Different-Phenotype (%) [2]: 3% and 0% | Total Cell Count [2]: 298 and 144 | Population Apoptotic (%) [3]: 89% and 100% | Population Fragmented Nuclei (%) [3]: 23% and 21% | Population Healthy Nuclei (%) [3]: 67% and 65% | Population Hoechst High Intensity Objects (%) [3]: 0% and 1% | Population Membrane Permeable-Phenotype (%) [3]: 2% and 8% | Population Mitochondria Different-Phenotype (%) [3]: 0% and 2% | Population Mitotic Cells (%) [3]: 10% and 0% | Population Normal (%) [3]: 99% and 98% | Population Pyknosed Nuclei (%) [3]: 9% and 13% | Population Tubulin-Different-Phenotype (%) [3]: 2% and 4% | Total Cell Count [3]: 307 and 132 | Population Apoptotic (%) [4]: 88% and 92% | Population Fragmented Nuclei (%) [4]: 18% and 16% | Population Healthy Nuclei (%) [4]: 73% and 75% | Population Hoechst High Intensity Objects (%) [4]: 1% | Population Membrane Permeable-Phenotype (%) [4]: 4% | Population Mitochondria Different-Phenotype (%) [4]: 2% | Population Mitotic Cells (%) [4]: 11% and 7% | Population Normal (%) [4]: 98% | Population Pyknosed Nuclei (%) [4]: 8% | Population Tubulin-Different-Phenotype (%) [4]: 2% and 1% | Total Cell Count [4]: 337 and 163 | Population Apoptotic (%) [5]: 80% and 90% | Population Fragmented Nuclei (%) [5]: 14% and 11% | Population Healthy Nuclei (%) [5]: 78% and 76% | Population Hoechst High Intensity Objects (%) [5]: 2% and 1% | Population Membrane Permeable-Phenotype (%) [5]: 2% and 6% | Population Mitochondria Different-Phenotype (%) [5]: 2% | Population Mitotic Cells (%) [5]: 19% and 10% | Population Normal (%) [5]: 97% and 98% | Population Pyknosed Nuclei (%) [5]: 7% and 11% | Population Tubulin-Different-Phenotype (%) [5]: 1% and 4% | Total Cell Count [5]: 427 and 173 | Population Apoptotic (%) [6]: 95% and 100% | Population Fragmented Nuclei (%) [6]: 14% and 19% | Population Healthy Nuclei (%) [6]: 75% and 72% | Population Hoechst High Intensity Objects (%) [6]: 3% | Population Membrane Permeable-Phenotype (%) [6]: 7% and 3% | Population Mitochondria Different-Phenotype (%) [6]: 3% and 1% | Population Mitotic Cells (%) [6]: 4% and 0% | Population Normal (%) [6]: 96% | Population Pyknosed Nuclei (%) [6]: 9% and 8% | Population Tubulin-Different-Phenotype (%) [6]: 3% and 2% | Total Cell Count [6]: 452 and 217

COc1cc(/C=C(\C#N)C(=O)Nc2nnc(C(F)(F)F)s2)ccc1OCc1ccc(C(F)(F)F)cc1C(F)(F)F
Population Apoptotic (%) [1]: 22.22% and 38.1% | Population Fragmented Nuclei (%) [1]: 1.99% and 4.9% | Population Healthy Nuclei (%) [1]: 89.05% and 80.42% | Population Hoechst High Intensity Objects (%) [1]: 0% | Population Membrane Permeable-Phenotype (%) [1]: 0.84% and 2.61% | Population Mitochondria Different-Phenotype (%) [1]: 0.28% and 6.09% | Population Mitotic Cells (%) [1]: 77.78% and 61.9% | Population Normal (%) [1]: 100% | Population Pyknosed Nuclei (%) [1]: 8.96% and 14.69% | Population Tubulin-Different-Phenotype (%) [1]: 0.56% and 0% | Total Cell Count [1]: 402 and 143 | Population Apoptotic (%) [2]: 36.59% and 47.06% | Population Fragmented Nuclei (%) [2]: 1.77% and 5.29% | Population Healthy Nuclei (%) [2]: 87.88% and 85.71% | Population Hoechst High Intensity Objects (%) [2]: 0% | Population Membrane Permeable-Phenotype (%) [2]: 0.57% and 6.17% | Population Mitochondria Different-Phenotype (%) [2]: 0.29% and 3.09% | Population Mitotic Cells (%) [2]: 63.41% and 52.94% | Population Normal (%) [2]: 100% | Population Pyknosed Nuclei (%) [2]: 10.35% and 8.99% | Population Tubulin-Different-Phenotype (%) [2]: 1.72% and 0% | Total Cell Count [2]: 396 and 189 | Population Apoptotic (%) [3]: 43.86% and 43.48% | Population Fragmented Nuclei (%) [3]: 1.6% and 6.28% | Population Healthy Nuclei (%) [3]: 88.24% and 81.68% | Population Hoechst High Intensity Objects (%) [3]: 0% | Population Membrane Permeable-Phenotype (%) [3]: 0.81% and 3.85% | Population Mitochondria Different-Phenotype (%) [3]: 0% and 5.13% | Population Mitotic Cells (%) [3]: 56.14% and 56.52% | Population Normal (%) [3]: 100% | Population Pyknosed Nuclei (%) [3]: 10.16% and 12.04% | Population Tubulin-Different-Phenotype (%) [3]: 0.81% and 0.64% | Total Cell Count [3]: 561 and 191 | Population Apoptotic (%) [4]: 52.08% and 57.69% | Population Fragmented Nuclei (%) [4]: 0.74% and 3.08% | Population Healthy Nuclei (%) [4]: 90.41% and 85.46% | Population Hoechst High Intensity Objects (%) [4]: 0% | Population Membrane Permeable-Phenotype (%) [4]: 1.43% and 7.22% | Population Mitochondria Different-Phenotype (%) [4]: 0% and 1.03% | Population Mitotic Cells (%) [4]: 47.92% and 42.31% | Population Normal (%) [4]: 100% | Population Pyknosed Nuclei (%) [4]: 8.86% and 11.45% | Population Tubulin-Different-Phenotype (%) [4]: 1.43% and 0.52% | Total Cell Count [4]: 542 and 227 | Population Apoptotic (%) [5]: 46.05% and 40.48% | Population Fragmented Nuclei (%) [5]: 3.37% and 3.16% | Population Healthy Nuclei (%) [5]: 89.31% and 83.54% | Population Hoechst High Intensity Objects (%) [5]: 0% | Population Membrane Permeable-Phenotype (%) [5]: 1.29% and 1.14% | Population Mitochondria Different-Phenotype (%) [5]: 0.11% and 2.65% | Population Mitotic Cells (%) [5]: 53.95% and 59.52% | Population Normal (%) [5]: 100% | Population Pyknosed Nuclei (%) [5]: 7.32% and 13.29% | Population Tubulin-Different-Phenotype (%) [5]: 0.32% and 0% | Population Apoptotic (%) [6]: 40% and 47.5% | Population Fragmented Nuclei (%) [6]: 2.52% and 1.99% | Population Healthy Nuclei (%) [6]: 89.1% and 88.09% | Population Hoechst High Intensity Objects (%) [6]: 0% | Population Membrane Permeable-Phenotype (%) [6]: 0.47% and 3.66% | Population Mitochondria Different-Phenotype (%) [6]: 0% and 0.85% | Population Mitotic Cells (%) [6]: 60% and 52.5% | Population Normal (%) [6]: 100% | Population Pyknosed Nuclei (%) [6]: 8.39% and 9.93% | Population Tubulin-Different-Phenotype (%) [6]: 0.82% and 1.13% | Total Cell Count [6]: 954 and 403
